High-throughput results from PubChem BioAssay.
The list is not random: actives were taken first. Their share in the collection is about 5.9%.
Pf Dd2 inh = P. falciparum Dd2 growth inhibition | SYBR Green, 72 h; active compounds read low | activity change, % at 10 µM | 94,000 tested, 2.3% active | AID 1159554; in the data active = activity change below about -80%; inconclusive = no clear call, values can overlap the other calls
T cruzi growth-1 = inhibitors of T. cruzi proliferation; T. cruzi beta-gal in NIH3T3, GalScreen luminescence, 90 h; inhibition, % at 8.34 µM; 77,000 tested, 5.9% active; AID 624255;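 active = mean inhibition above about 93%, with at least 55% of replicates each passing it, limit read from the data, passing the limit was not always enough; inconclusive = only one of those two conditions holds; inactive = neither condition holds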
IDH1 mut inh = IDH1 R132H (human) inhibition; O75874; IDH1 R132H reductase, diaphorase/resazurin fluorescence, 60 min; inhibition, % at 10 µM; 70,000 tested, 0.18% active; in the data active = inhibition above about 34%; inconclusive = no clear call, values can overlap the other calls; inactive = below about 11%;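 also: 0% = DMSO and 100% = no enzyme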
GASC1 inh = inhibitors of human demethylase GASC-1 KDM4C; GST-KDM4C 2-372, H3K9me3 peptide, LANCE TR-FRET; inhibition, % at 12.5 µM; 96,000 tested, 0.15% active;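 active = mean replicate inhibition above about 25%, with at least 55% of replicates also reaching it, limit read from the data, passing the limit was not always enough; inconclusive = only one of those two conditions met; inactive = neither condition met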
Target sequence (Q9H3R0 2-372 limits assumed): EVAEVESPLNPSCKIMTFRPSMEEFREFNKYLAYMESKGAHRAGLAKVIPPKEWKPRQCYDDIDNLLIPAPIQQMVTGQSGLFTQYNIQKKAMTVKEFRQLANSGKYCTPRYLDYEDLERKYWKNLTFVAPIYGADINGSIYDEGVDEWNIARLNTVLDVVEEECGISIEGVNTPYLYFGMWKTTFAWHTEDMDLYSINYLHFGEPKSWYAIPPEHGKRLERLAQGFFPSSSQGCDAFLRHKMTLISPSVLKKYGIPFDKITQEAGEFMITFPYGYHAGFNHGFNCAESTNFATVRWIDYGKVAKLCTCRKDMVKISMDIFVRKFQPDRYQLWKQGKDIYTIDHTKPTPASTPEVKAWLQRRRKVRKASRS
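Assay system: GST-GASC-1 enzyme fragment 2-372 | Amount: 10 nM enzyme | Medium: HEPES buffer, pH 7.5, plus ascorbate | Reagent: H3K9me3 peptide substrate, Fe(II), 2-oxoglutarate | Doses: Single-point compound screen | Incubation: 30 min demethylation and 1 h detection at room temperature | Measured by: LANCE TR-FRET, excitation 340 nm, emissions 618 and 671 nm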
T cruzi growth-2 = Trypanosoma cruzi proliferation inhibition; shares compounds with T cruzi growth-1; T. cruzi beta-gal in NIH3T3, GalScreen luminescence, 90 h; inhibition, % at 8.35 µM; 5,600 tested, 72% active;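 active = mean replicate inhibition above about 95% and at least 55% of replicates individually reaching it, limit read from the data; inconclusive = only one of the two criteria is met; inactive = neither criterion is met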
T cruzi growth-3 = Trypanosoma cruzi proliferation inhibition. T. cruzi beta-gal in NIH3T3, GalScreen luminescence, 90 h. AID 651740. shares compounds with T cruzi growth-1. 5,600 tested, 21% active. inhibition, % at 2.09 µM;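 active = mean inhibition above about 95%, with at least 55% of replicates also reaching it, limit read from the data; inconclusive = meets just one of the two conditions; inactive = meets neither condition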;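 also: plate controls were neutral control median for no effect and positive control median for full effect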
3T3 cytotox = NIH/3T3 (mouse) viability loss; AID 651742; NIH/3T3 viability, CellTiter-Glo ATP luminescence, 90 h; shares compounds with T cruzi growth-1; cytotoxicity (signal decrease), % at 8.35 µM; 5,600 tested, 14% active;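 active = mean signal decrease across replicates above about 35% based on untreated-well scatter, with enough replicates individually passing, limit read from the data; inconclusive = no rule stated though some were filed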;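 also: 0% = median of neutral control wells and 100% = median of positive control wells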
3T3 cytotox 2 = cytotoxicity in mouse NIH/3T3 fibroblasts; shares compounds with T cruzi growth-1; 5,600 tested, 56% active; inhibition, % at 24.9 µM; NIH/3T3 viability, CellTiter-Glo ATP luminescence, 90 h;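 active = mean loss of cell viability signal at or above a set limit, and enough replicates individually reaching it; inconclusive = meets only the mean limit or only the replicate share; inactive = meets neither condition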;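 also: 0% = median of neutral control wells and 100% = median of positive control wells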
The depositor's hits bear a star.

For O=C(CNC(=O)c1ccc([N+](=O)[O-])cc1)Nc1cccc(C(F)(F)F)c1 the results were IDH1 mut inh 0.3.
`COc1ccc(S(=O)(=O)N2CCCCN3[C@H](CO)[C@H](c4ccc(-c5cccnc5)cc4)[C@@H]3C2)cc1` gave Pf Dd2 inh -23.7, T cruzi growth-1 104.0*, GASC1 inh -0.8, T cruzi growth-2 104.3*, T cruzi growth-3 39.4, 3T3 cytotox -13.3 and 3T3 cytotox 2 42.1*.
For C[C@H]1CN([C@@H](C)CO)C(=O)c2cccc(NC(=O)Nc3ccc(C(F)(F)F)cc3)c2O[C@@H]1CN(C)Cc1ccc(Oc2ccccc2)cc1 the results were Pf Dd2 inh -33.1, T cruzi growth-1 126.8*, IDH1 mut inh 0.1, GASC1 inh 5.9, T cruzi growth-2 95.8*, T cruzi growth-3 67.0, 3T3 cytotox 23.0 and 3T3 cytotox 2 105.2*.
For CCn1c(SCC(=O)Nc2ccc(C(=O)O)cc2)nnc1-c1ccc(Cl)cc1 the results were IDH1 mut inh 0.0.
CN1c2ccc(-c3ccc(F)cc3)cc2[C@H]2[C@H](CCN2C(=O)Cc2cccnc2)[C@@H]1CO was read as Pf Dd2 inh -12.9, T cruzi growth-1 106.9*, GASC1 inh 0.8, T cruzi growth-2 109.5*, T cruzi growth-3 104.0*, 3T3 cytotox -26.3 and 3T3 cytotox 2 4.9.
Screening O=C1N(Cc2ccccc2)Cc2ccccc2C[C@]12N=C(c1ccc(OCCCO)cc1)O[C@@H]2c1ccccc1 returned IDH1 mut inh -0.2.
`O=C1OCCC1Sc1nnc(-c2ccccc2[N+](=O)[O-])o1` (stereo not given) gave IDH1 mut inh -0.3.
`COc1ccc(S(=O)(=O)Nc2ccc3c(c2)C(=O)N([C@@H](C)CO)C[C@@H](C)[C@H](CN(C)S(=O)(=O)c2ccc(F)cc2)OCCCC[C@@H](C)O3)cc1` gave Pf Dd2 inh -12.4, T cruzi growth-1 107.6*, IDH1 mut inh 1.3, GASC1 inh 10.0, T cruzi growth-2 114.1*, T cruzi growth-3 64.8, 3T3 cytotox 10.8 and 3T3 cytotox 2 22.9.
`CS(=O)(=O)N(CC(=O)Nc1ccc(Br)cc1F)c1cccc([N+](=O)[O-])c1` gave IDH1 mut inh 0.1.
Screening CCCC#Cc1ccc([C@H]2[C@H](CO)N3CCCCN(S(=O)(=O)Cc4ccccc4)C[C@@H]23)cc1 returned Pf Dd2 inh -34.0, T cruzi growth-1 97.3*, GASC1 inh -2.2, T cruzi growth-2 101.4*, T cruzi growth-3 61.0, 3T3 cytotox 39.3* and 3T3 cytotox 2 104.1*.
Screening C[C@H]1CCCCO[C@@H](CN(C)C(=O)Nc2ccccc2)[C@@H](C)CN([C@@H](C)CO)C(=O)c2cc(NC(=O)Nc3ccc(C(F)(F)F)cc3)ccc2O1 returned Pf Dd2 inh -14.7, IDH1 mut inh 2.1 and GASC1 inh 0.3.
`C[C@H](CO)N1C[C@H](C)[C@@H](CN(C)Cc2ccc(Cl)c(Cl)c2)Oc2c(NC(=O)CCCCCC(=O)Nc3ccccc3N)cccc2C1=O` gave Pf Dd2 inh -71.9 and GASC1 inh 0.2.
`C[C@@H]1CN([C@H](C)CO)C(=O)c2cccc(NS(=O)(=O)c3ccccc3)c2O[C@@H]1CN(C)Cc1ccc(-c2ccccc2)cc1` gave Pf Dd2 inh -4.1, T cruzi growth-1 63.6 and GASC1 inh -0.7.
Screening C[C@@H]1CCCCO[C@H](CN(C)C(=O)Nc2ccccc2)[C@@H](C)CN([C@H](C)CO)C(=O)c2cc(NC(=O)Nc3ccc(C(F)(F)F)cc3)ccc2O1 returned Pf Dd2 inh -24.4 and GASC1 inh -1.1.
